In ChEMBL document CHEMBL4190329, “Design, Synthesis, and Biological Evaluation of the First c-Met/HDAC Inhibitors Based on Pyridazinone Derivatives” (ACS Med Chem Lett, 2017):
The source made the active and inactive calls. The rule behind the calls is not given here.

Columns and labels:
[1] = target: T1, Hepatocyte growth factor receptor (Homo sapiens, UniProt P08581); assay: Inhibition of recombinant human His-tagged c-Met cytoplasmic domain (956 to 1390 residues) expressed in baculovirus expression system using poly (Glu,Tyr)4:1 as substrate after 60 mins by spectrophotometric analysis
T1 sequence (P08581 whole entry, the tested form may be a part): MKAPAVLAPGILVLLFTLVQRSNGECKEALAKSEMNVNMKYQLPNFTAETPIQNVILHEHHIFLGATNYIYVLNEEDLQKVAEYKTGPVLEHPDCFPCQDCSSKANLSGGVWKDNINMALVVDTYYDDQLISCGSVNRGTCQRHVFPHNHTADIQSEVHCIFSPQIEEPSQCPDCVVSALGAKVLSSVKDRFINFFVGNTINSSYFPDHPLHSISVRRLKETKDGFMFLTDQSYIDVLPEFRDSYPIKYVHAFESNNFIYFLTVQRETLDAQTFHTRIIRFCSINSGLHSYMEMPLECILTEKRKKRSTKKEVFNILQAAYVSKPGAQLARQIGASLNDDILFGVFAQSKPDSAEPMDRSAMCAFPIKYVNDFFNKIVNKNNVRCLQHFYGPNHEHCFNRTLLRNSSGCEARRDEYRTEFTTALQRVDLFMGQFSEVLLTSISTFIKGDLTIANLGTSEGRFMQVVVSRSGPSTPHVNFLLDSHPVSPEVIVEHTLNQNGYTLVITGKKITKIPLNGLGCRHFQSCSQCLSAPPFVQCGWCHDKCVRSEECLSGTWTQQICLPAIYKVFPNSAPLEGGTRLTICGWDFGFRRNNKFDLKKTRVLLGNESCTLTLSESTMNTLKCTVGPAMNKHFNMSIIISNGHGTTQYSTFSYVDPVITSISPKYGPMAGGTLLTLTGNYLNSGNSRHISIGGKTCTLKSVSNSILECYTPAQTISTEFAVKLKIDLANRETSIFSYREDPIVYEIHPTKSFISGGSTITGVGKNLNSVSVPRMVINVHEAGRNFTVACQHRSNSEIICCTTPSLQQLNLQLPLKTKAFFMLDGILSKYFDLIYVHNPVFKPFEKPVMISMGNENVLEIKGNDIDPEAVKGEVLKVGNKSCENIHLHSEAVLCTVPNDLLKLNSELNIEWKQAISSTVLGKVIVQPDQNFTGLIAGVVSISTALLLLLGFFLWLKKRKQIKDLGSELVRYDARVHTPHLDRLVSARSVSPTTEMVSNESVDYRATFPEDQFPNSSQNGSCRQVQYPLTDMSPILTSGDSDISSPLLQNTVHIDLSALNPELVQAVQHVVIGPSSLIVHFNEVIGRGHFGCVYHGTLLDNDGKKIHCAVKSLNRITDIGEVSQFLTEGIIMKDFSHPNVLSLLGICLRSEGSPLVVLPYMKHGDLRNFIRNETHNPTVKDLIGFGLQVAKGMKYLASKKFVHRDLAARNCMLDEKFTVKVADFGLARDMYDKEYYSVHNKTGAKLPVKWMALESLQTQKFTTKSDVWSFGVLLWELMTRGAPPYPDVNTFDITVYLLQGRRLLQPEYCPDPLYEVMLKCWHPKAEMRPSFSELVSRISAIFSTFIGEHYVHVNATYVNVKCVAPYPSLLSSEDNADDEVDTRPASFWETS

Histone deacetylase 1 [2] = target: T2, Histone deacetylase 1 (Homo sapiens, UniProt Q13547); assay: Inhibition of recombinant human full length HDAC1 expressed in baculovirus infected Sf9 insect cells using biotinylated lysine 9 acetylated histone H3 (1 to 21 residues) as substrate incubated for 5 mins followed by substrate addition measured after 60 mins by HTRF assay
T2 sequence (Q13547 whole entry, the tested form may be a part): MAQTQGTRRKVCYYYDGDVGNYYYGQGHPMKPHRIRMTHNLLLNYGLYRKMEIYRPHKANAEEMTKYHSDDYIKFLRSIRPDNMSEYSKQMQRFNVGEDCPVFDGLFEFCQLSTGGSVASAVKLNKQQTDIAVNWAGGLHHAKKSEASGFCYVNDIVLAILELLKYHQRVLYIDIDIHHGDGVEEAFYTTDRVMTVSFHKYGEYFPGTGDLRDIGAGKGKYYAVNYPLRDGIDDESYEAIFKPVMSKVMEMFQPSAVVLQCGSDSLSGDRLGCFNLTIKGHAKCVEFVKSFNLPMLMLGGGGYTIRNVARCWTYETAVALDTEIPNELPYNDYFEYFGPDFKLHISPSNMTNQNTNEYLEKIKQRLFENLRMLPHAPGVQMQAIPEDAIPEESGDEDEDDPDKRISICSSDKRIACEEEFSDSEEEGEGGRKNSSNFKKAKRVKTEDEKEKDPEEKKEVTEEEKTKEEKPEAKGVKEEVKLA

EBC-1 = assay: Antiproliferative activity against human EBC1 cells after 72 hrs by SRB assay; type: functional, cell-based; conditions: EBC-1, 72 h
HCT-116 = assay: Antiproliferative activity against human HCT116 cells after 72 hrs by SRB assay; type: functional, cell-based; conditions: HCT-116, 72 h
Histone deacetylase 1 [3] = target: T2, Histone deacetylase 1; assay: Potency index, ratio of chidamide IC50 to compound IC50 for recombinant human full length HDAC1 expressed in baculovirus infected Sf9 insect cells
[4] = target: T1, Hepatocyte growth factor receptor; assay: Inhibition of phosphorylation of c-MET at Tyr1234/1235 residues in human EBC1 cells after 24 hrs by Western blot analysis; type: cell-based
Outline: (§1)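 Intact EBC-1 cells were treated with the compound at several concentrations for 24 h. Protein levels were then read by immunoblotting with specific antibodies.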

[5] = target: T1, Hepatocyte growth factor receptor; assay: Inhibition of c-MET in human EBC1 cells assessed as decrease in Akt phosphorylation at Ser473 residues after 24 hrs by Western blot analysis; type: cell-based; outline: as §1
[6] = target: T1, Hepatocyte growth factor receptor; assay: Inhibition of c-MET in human EBC1 cells assessed as decrease in Erk1/2 phosphorylation at Thr202/Tyr204 residues after 24 hrs by Western blot analysis; type: cell-based; outline: as §1
Histone deacetylase 1 [7] = target: T2, Histone deacetylase 1; assay: Inhibition of HDAC1 in human EBC1 cells assessed as increase in p21 levels at 0.01 to 10 uM after 24 hrs by Western blot analysis; type: cell-based; outline: as §1
Histone deacetylase 1 [8] = target: T2, Histone deacetylase 1; assay: Inhibition of HDAC1 in human EBC1 cells assessed as increase in acetyl-Histone H3 levels at Lys9/Lys14 residues at 0.01 to 10 uM after 24 hrs by Western blot analysis; type: cell-based; outline: as §1
[9] = target: T3, Protein deacetylase HDAC6 (Homo sapiens) (UniProt Q9UBN7); assay: Inhibition of HDAC6 in human EBC1 cells assessed as […] in acetyl alpha-tubulin level at Lys40 at 0.01 to 10 uM after 24 hrs by Western blot analysis; type: cell-based
T3 sequence (whole entry): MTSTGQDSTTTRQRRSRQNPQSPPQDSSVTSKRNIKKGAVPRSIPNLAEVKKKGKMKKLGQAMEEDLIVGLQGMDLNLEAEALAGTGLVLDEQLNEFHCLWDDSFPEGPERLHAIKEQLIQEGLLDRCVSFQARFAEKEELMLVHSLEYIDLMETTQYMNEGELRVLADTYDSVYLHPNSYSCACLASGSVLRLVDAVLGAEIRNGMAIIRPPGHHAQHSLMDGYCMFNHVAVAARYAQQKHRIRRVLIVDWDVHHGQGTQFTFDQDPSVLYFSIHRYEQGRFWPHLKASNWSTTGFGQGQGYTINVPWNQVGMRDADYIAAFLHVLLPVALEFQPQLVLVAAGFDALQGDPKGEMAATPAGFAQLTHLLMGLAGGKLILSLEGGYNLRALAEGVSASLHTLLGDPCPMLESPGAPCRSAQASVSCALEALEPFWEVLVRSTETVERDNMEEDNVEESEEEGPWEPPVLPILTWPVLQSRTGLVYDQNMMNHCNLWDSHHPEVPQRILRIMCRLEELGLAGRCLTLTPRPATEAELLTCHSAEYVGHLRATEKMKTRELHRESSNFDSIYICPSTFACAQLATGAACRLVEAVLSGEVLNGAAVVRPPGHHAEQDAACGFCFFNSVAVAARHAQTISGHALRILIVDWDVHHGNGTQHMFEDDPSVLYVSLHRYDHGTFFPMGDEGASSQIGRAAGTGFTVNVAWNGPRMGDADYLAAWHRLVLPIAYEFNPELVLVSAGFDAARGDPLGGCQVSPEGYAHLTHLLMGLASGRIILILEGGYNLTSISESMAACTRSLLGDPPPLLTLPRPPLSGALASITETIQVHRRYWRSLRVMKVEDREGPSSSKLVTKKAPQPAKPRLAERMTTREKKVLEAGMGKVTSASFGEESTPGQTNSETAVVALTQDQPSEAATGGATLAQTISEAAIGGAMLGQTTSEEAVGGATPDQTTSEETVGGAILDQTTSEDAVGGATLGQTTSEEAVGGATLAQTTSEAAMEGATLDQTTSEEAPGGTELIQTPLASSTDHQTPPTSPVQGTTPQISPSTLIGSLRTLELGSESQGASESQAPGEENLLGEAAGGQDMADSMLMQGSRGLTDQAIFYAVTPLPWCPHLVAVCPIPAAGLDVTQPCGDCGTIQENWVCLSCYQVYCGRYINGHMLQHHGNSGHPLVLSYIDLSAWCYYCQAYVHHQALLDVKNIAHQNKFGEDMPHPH

SMILES	IC50 [1] [nM]	IC50 (Histone deacetylase 1 [2]) [nM]	IC50 (EBC-1) [nM]	IC50 (HCT-116) [nM]	Ratio IC50 (Histone deacetylase 1 [3])	inhibition [4]	inhibition [5]	inhibition [6]	inhibition (Histone deacetylase 1 [7])	inhibition (Histone deacetylase 1 [8])	inhibition [9]
Cn1cc(-c2ccc(=O)n(CCOc3ccnc4cc(-c5ccc(C(=O)Nc6ccccc6N)s5)ccc34)n2)cn1	1.3	467	120	> 10000	–	–	–	–	–	–	–
Cn1cc(-c2ccc(=O)n(CCOc3ccnc4cc(OCCCCCS)ccc34)n2)cn1	1.5	329	640	> 10000	–	–	–	–	–	–	–
Cn1cc(-c2ccc(=O)n(CCOc3ccnc4cc(OCc5ccc(C(=O)Nc6ccccc6N)cc5)ccc34)n2)cn1	0.44	156	42	1800	–	–	–	–	–	–	–
Cn1cc(-c2ccc(=O)n(CCOc3ccnc4cc(OCc5ccc(/C=C/C(=O)Nc6ccccc6N)nc5)ccc34)n2)cn1	0.63	625	46	7900	–	–	–	–	–	–	–
Cn1cc(-c2ccc(=O)n(CCOc3ccnc4cc(Nc5ccc(C(=O)Nc6ccccc6N)nc5)ccc34)n2)cn1	3.7	129	450	> 10000	–	–	–	–	–	–	–
Nc1cc(F)ccc1NC(=O)c1ccc(CNC(=O)/C=C/c2cccnc2)cc1 [TUCIDINOSTAT]	–	–	2900	7800	–	–	–	–	–	–	–
CNC(=O)CCCCCOc1ccc2c(OCCn3nc(-c4cnn(C)c4)ccc3=O)ccnc2c1	1.2	> 1000	79	> 10000	–	–	–	–	–	–	–
Cn1cc(-c2ccc(=O)n(CCOc3ccnc4cc(OCCCCCCC(=O)NO)ccc34)n2)cn1	0.54	18	210	> 10000	–	–	–	–	–	–	–
CC(=O)CCCCCOc1ccc2c(OCCn3nc(-c4cnn(C)c4)ccc3=O)ccnc2c1	1	> 1000	25	> 10000	–	–	–	–	–	–	–
Cn1cc(-c2ccc(=O)n(CCOc3ccnc4cc(OCCCCCC(=O)Nc5ccccc5N)ccc34)n2)cn1	0.96	221	370	7000	–	–	–	–	–	–	–
Cn1cc(-c2ccc(=O)n(CCOc3ccnc4cc(OCCCCCC(=O)NO)ccc34)n2)cn1	0.73	216	460	> 10000	–	–	–	–	–	–	–
Cn1cc(-c2ccc(=O)n(CCOc3ccnc4cc(OCCCOc5ccc(C(=O)Nc6ccccc6N)nc5)ccc34)n2)cn1	0.71	38	58	1300	4	Dose-dependent effect	Dose-dependent effect	Dose-dependent effect	Active	Active	inactive
Cn1cc(-c2ccc(=O)n(CCOc3ccnc4cc(OCc5ccc(CCC(=O)Nc6ccccc6N)cc5)ccc34)n2)cn1	5.1	> 1000	210	> 10000	–	–	–	–	–	–	–
Cn1cc(-c2ccc(=O)n(CCOc3ccnc4cc(OCCCCC(=O)NO)ccc34)n2)cn1	0.96	> 1000	370	> 10000	–	–	–	–	–	–	–
O=c1ccc(-n2ccc3ccc(F)cc32)nn1CCOc1ccnc2cc(OCCCN3CCOCC3)ccc12	0.84	> 1000	60	> 10000	–	–	–	–	–	–	–
Cn1cc(-c2ccc(=O)n(CCOc3ccnc4cc(OCCCC(=O)NO)ccc34)n2)cn1	1	> 1000	870	> 10000	–	–	–	–	–	–	–
Cn1cc(-c2ccc(=O)n(CCOc3ccnc4cc(OCc5ccc(/C=C/C(=O)Nc6ccccc6N)cc5)ccc34)n2)cn1	1.1	> 1000	490	> 10000	–	–	–	–	–	–	–
Cn1cc(-c2ccc(=O)n(CCOc3ccnc4cc(C(=O)Nc5ccccc5N)ccc34)n2)cn1	37	> 1000	> 10000	> 10000	–	–	–	–	–	–	–
